Active and inactive are the calls of the source. No cut-off for these calls is given here. Some results are limits rather than exact numbers.

The target of data set [1] is T1, Fructose-1,6-bisphosphatase 1 (Homo sapiens) (UniProt P09467).
T1 sequence (whole entry): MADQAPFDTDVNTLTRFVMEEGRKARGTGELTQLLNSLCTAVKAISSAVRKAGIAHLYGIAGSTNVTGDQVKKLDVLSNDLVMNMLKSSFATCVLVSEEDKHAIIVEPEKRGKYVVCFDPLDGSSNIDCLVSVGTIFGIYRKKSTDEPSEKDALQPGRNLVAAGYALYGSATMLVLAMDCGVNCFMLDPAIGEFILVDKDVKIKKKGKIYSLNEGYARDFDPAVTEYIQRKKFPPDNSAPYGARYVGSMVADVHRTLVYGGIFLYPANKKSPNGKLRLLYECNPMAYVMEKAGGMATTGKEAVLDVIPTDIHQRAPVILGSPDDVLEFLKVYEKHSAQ
Kind of data set: Binding affinity to ABPP-labeled FBPase (unknown origin) at 2 to 8 uM by silver staining based streptavidin blotting. As to conditions: dose 2-8 µM. In a few lines:
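LO2 lysate (2 mg/mL) treated with 2−8 μM alkyne probe, 37 °C, 2 h. Click-biotinylated by CuAAC (0.5 mM reagents, 1 h, 37 °C), resolved by 10% SDS-PAGE. Probed by silver stain and streptavidin-HRP blot; labelled bands near 35 kDa read. 2 μM iodoacetamide alkyne served as the reference.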

Data set [2] concerns the target T1, Fructose-1,6-bisphosphatase 1 (Homo sapiens). Kind of data set: Binding affinity to ABPP-labeled FBPase (unknown origin) by silver staining based streptavidin blotting. As to conditions: dose 2-10 µM, DDE = dose-dependent effect. An outline of the steps: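 LO2 cell lysate (2 mg/mL protein, RPMI-1640/10% FBS cultures lysed at 70−80% confluence) or purified FBPase labelled with a series of alkyne probe concentrations, 37 °C, 2 h. CuAAC with 0.5 mM each of biotin-PEG3-azide, ascorbate, THPTA and CuSO4, 37 °C, 1 h. Samples run on 10% SDS-PAGE, then silver staining and streptavidin-HRP blot with ECL detection.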

The species named for data set [3] is Homo sapiens. Briefly: Selectivity ratio of IC50 for human FBPase to IC50 for recombinant ALDOB (unknown origin). An outline of the steps:
(§1)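 Aldolase (ALDOA/B/C) IC50 by NADH-coupled assay: enzyme plus serial compound dilutions, 0.41 mM NADH and TPI in 0.1 M Tris pH 7.4/0.2 M K-acetate, 3 min at 37 °C. Started with FBP and […], A340 read every 30 s for 6 min. Ratios against the FBPase IC50 from malachite green phosphate assay (620 nm).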

Data set [4] can be described thus: Half life of the compound in GSH. It counts as physicochemical. To be noted: GSH (glutathione). In a few lines:
(§2)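 Electrophile (20 μmol) incubated at 37 °C either in pH 7.4 buffer, or in DMSO-d6/D2O (5:1), with or without glutathione. Decay followed by 1H NMR kinetics. First-order rate constant kpseudo-1st taken from ln[electrophile] versus time; t1/2 = 0.693/(60×k), in min.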

The species entered for data set [5] is Homo sapiens. Kind of data set: Selectivity ratio of IC50 for human FBPase to IC50 for recombinant ALDOC (unknown origin). In a few lines:
as §1

The species entered for data set [6] is Homo sapiens. Briefly: Selectivity ratio of IC50 for human FBPase to IC50 for recombinant ALDOA (unknown origin). An outline of the steps: as §1
Data set [7] deals with Epidermal growth factor receptor (Homo sapiens) (UniProt P00533). Kind of data set: Inhibition of EGFR (unknown origin) at 300 uM measured after 40 mins in presence of ATP by luminescence assay relative to control. In a few lines: (§3)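 Kinase reaction (50 μL): 40 mM Tris pH 7.4, 10 mM MgCl2, 0.1 mg/mL BSA, 1 mM DTT, 10 μM ATP, kinase and substrate, with 1% final DMSO. Run 40 min at 30 °C. Residual ATP read by Kinase-Glo Plus luminescence, inversely related to kinase activity.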

The species entered for data set [8] is Homo sapiens. Briefly: Selectivity ratio of IC50 for human FBPase to IC50 for human GAPDH. In a few lines: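 Recombinant human GAPDH (His-tag, E. coli; 0.1 mg/mL final) preincubated 30 min with compound in 10 mM sodium pyrophosphate pH 8.5 at 37 °C. Started with arsenate, 4 mM NAD+ and 12 mM G3P; A340 at 4 min. Ratio taken against FBPase IC50 from the malachite green phosphate-release assay.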

Data set [9] concerns the target T2, Fructose-1,6-bisphosphatase 1 (Homo sapiens, UniProt P09467).
T2 sequence (P09467 whole entry): T1 sequence (whole entry)
Kind of data set: Inhibition of human FBPase expressed Escherichia coli BL21 in by malachite green dye based spectrophotometry. In a few lines: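 His-tagged human liver FBPase expressed in E. coli BL21(DE3) and purified by Ni affinity. Phosphate released from FBP complexed with ammonium molybdate/malachite green and read at 620 nm against a KH2PO4 standard curve (2−60 μM). Initial rates at saturating substrate, fixed effector and varied inhibitor fitted to the Hill equation for IC50.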

Data set [10] in a line: Half life of the compound in buffer. It counts as physicochemical. In a few lines: as §2
Data set [11] concerns the target Tyrosine-protein kinase BTK (Homo sapiens) (UniProt Q06187). Briefly: Inhibition of BTK (unknown origin) at 300 uM measured after 40 mins in presence of ATP by luminescence assay relative to control. An outline of the steps:
as §3

The target of data set [12] is T3, Tyrosine-protein kinase JAK3 (Homo sapiens) (UniProt P52333).
T3 sequence (whole entry): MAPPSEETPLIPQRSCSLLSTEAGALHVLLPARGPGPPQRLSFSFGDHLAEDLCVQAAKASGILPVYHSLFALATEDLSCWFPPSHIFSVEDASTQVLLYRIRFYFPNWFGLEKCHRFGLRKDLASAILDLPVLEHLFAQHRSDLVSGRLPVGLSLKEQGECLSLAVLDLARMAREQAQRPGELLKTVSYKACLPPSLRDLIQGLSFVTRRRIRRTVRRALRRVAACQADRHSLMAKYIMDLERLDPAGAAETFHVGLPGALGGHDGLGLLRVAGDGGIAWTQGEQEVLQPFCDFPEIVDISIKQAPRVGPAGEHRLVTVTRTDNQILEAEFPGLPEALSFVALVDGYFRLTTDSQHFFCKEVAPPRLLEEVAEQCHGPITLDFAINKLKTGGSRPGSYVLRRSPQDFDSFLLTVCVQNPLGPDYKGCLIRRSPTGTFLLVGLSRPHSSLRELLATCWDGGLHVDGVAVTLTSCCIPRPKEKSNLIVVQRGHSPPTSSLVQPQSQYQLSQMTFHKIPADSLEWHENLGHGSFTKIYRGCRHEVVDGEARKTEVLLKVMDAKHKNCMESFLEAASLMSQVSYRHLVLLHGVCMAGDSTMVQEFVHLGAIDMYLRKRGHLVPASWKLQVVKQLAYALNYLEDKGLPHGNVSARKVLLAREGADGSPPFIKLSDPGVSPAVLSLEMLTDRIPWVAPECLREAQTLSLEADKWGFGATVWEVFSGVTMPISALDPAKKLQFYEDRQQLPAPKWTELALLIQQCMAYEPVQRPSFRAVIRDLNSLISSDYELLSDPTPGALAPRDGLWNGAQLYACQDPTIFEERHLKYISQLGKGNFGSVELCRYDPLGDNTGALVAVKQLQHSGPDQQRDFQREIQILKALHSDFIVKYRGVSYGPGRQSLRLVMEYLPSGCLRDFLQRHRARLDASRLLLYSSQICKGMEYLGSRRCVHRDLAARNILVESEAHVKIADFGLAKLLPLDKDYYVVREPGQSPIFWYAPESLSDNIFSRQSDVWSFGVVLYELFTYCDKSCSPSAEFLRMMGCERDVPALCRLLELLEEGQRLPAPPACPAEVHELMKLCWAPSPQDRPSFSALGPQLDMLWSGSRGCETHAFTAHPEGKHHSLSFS
Briefly: Inhibition of JAK3 (unknown origin) at 300 uM measured after 40 mins in presence of ATP by luminescence assay relative to control. An outline of the steps:
as §3

The nature of data set [13]: Half life of the compound in DMSO. The class given is physicochemical. In a few lines: as §2
Data set [14] is described as follows: in vivo. As to conditions: ICR, mouse, ip, 30 mg/kg.
The nature of data set [15]: in vivo. To be noted: ICR, mouse, ip, 30 mg/kg. The source holds these as a separate data set.
Data set [16] is described as follows: AUCt in 12 hrs fasted ICR mouse at 30 mg/kg, ip measured after 24 hrs by LC-MS/MS analysis. As to conditions: in vivo.
A short description of data set [17]: in vivo. As to conditions: ICR, mouse, ip, 30 mg/kg. This is another data set of the same source.

Chain of Tyrosine-protein kinase BTK (Homo sapiens) (Q06187 whole entry): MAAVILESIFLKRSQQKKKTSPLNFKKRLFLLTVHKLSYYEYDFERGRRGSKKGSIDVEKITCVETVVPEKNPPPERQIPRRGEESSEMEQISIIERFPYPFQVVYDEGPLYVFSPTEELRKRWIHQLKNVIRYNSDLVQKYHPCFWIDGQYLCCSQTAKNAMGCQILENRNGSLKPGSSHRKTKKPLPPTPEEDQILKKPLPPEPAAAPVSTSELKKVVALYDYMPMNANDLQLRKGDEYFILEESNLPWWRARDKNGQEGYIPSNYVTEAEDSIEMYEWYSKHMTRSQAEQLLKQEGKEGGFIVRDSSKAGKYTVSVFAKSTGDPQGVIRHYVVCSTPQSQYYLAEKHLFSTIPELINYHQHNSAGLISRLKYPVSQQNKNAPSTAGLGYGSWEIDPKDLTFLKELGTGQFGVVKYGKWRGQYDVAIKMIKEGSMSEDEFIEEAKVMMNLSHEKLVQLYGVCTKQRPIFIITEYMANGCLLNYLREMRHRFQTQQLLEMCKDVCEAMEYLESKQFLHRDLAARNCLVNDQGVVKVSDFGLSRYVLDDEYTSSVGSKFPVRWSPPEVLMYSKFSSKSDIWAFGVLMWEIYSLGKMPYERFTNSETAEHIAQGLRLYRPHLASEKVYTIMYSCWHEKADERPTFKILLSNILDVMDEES
Chain of Epidermal growth factor receptor (Homo sapiens) (P00533 whole entry): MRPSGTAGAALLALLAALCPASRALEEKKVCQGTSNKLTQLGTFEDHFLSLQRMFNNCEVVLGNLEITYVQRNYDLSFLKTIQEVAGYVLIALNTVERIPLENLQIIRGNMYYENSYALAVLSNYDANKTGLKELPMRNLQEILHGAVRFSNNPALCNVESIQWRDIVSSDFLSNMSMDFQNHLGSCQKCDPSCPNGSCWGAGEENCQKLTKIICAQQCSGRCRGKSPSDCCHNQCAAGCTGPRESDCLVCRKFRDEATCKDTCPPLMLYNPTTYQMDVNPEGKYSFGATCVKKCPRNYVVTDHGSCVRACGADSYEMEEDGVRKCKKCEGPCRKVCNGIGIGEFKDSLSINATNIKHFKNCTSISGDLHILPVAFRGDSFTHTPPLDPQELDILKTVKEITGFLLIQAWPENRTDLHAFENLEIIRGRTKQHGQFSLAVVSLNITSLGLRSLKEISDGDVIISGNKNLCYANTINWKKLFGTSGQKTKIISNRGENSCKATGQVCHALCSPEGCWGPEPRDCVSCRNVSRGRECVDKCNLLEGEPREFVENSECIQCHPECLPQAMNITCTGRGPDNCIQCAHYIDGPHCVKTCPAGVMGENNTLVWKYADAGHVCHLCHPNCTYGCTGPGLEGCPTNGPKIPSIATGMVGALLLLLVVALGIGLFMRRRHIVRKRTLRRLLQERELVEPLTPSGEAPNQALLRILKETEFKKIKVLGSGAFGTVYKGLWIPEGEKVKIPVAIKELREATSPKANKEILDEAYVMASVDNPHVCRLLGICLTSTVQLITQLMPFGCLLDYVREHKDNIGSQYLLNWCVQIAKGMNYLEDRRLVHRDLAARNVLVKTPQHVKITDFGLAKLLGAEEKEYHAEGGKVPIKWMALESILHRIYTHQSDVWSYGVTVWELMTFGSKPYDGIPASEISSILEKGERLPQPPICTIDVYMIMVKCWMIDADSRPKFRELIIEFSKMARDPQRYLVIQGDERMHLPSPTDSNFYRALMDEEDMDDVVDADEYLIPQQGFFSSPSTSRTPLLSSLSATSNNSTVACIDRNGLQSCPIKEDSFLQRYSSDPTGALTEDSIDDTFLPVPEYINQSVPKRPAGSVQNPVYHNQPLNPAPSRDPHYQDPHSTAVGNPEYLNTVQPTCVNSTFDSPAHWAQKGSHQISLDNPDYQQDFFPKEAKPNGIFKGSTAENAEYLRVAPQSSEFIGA

For the compound `C#Cc1ccc(CNC(=O)N2C(=O)c3ccccc3S2(=O)=O)cc1`, the outcome in [1] was Active. Moreover, the Activity entry in data set [2] is “Dde”.

Take `COc1ccccc1CNC(=O)N1C(=O)c2ccccc2S1(=O)=O`: the Ratio IC50 in data set [3], in data set [5], in data set [6] and in [8] was over 25 throughout. Also, the half-life (commonly how long it takes for the measured level to halve) in data set [4] is 1.12 h; in data set [10], over 167 h; in [13] it was over 167 h. The inhibition in data set [7], in [11] and in data set [12] was under 50% in each case. In addition, in data set [9], the IC50 (in general, the concentration at which inhibition is half-maximal) came out at 1.7 µM.

As to `O=C1NS(=O)(=O)c2ccccc21` [SACCHARIN], the time of peak concentration (Tmax) (commonly the time at which the peak concentration occurs) at 12 h in [14] was 0.25 h. For the same compound, the highest level in data set [15] (Cmax at 12 h) was 29.9 µg/mL. The AUC(0-t) – broadly, exposure summed from dosing to a finite time, without extrapolation to infinity – at 12 h in [16] was determined as 14 µg·h/mL. In data set [17], the half-life at 12 h was 1.11 h.

The values are drawn from ChEMBL document CHEMBL5143731, “N-Acylamino Saccharin as an Emerging Cysteine-Directed Covalent Warhead and Its Application in the Identification of Novel FBPase Inhibitors toward Glucose Reduction” (J Med Chem, 2022).
